High-throughput results deposited in PubChem BioAssay by several laboratories.
Hits are enriched below; roughly 3.3% of the tested compounds scored in any of these assays.
FXN GAA850 act: frataxin GAA850 promoter activation. HEK293 lucGAA850 FXN promoter luciferase reporter, 24 h; percent of 10 µM SAHA response. activation, % at 6 µM. actives 0.56% (n = 360,000). AID 540364;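 active means activation above the average of all compounds screened plus 3 SD, cutoff fixed separately per campaign, cut at about 7.5% in these data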;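 further: 0% = DMSO wells and 100% = 10 µM SAHA wells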
AHR activator: activators of human aryl hydrocarbon receptor; AHR-responsive luciferase reporter cells, luminescence; AID 2796; activation, % at 5 µM; actives 2.5% (n = 320,000); P35869; in the data active means activation above about 47%;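 further: 0% = vehicle wells and 100% = reference agonist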
ABCB6 inh MLPCN: blocks the human ABCB6 transporter | Q9NP58 | K562-ABCB6 porphyrin accumulation, flow cytometry, 1 h; active compounds read low | fluorescence ratio to DMSO, % at 10 µM | actives 0.19% (n = 360,000) | AID 602162;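 active means fluorescence ratio to DMSO below 75%, the collection mean minus 3 SD; inconclusive means too few cells collected in the well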;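 further: signal is porphyrin accumulated inside mitochondria; 100% equals median channel fluorescence of DMSO control wells; lower ratio means ABCB6 inhibition with less porphyrin fluorescence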
Target sequence (Q9NP58 whole entry, looked up): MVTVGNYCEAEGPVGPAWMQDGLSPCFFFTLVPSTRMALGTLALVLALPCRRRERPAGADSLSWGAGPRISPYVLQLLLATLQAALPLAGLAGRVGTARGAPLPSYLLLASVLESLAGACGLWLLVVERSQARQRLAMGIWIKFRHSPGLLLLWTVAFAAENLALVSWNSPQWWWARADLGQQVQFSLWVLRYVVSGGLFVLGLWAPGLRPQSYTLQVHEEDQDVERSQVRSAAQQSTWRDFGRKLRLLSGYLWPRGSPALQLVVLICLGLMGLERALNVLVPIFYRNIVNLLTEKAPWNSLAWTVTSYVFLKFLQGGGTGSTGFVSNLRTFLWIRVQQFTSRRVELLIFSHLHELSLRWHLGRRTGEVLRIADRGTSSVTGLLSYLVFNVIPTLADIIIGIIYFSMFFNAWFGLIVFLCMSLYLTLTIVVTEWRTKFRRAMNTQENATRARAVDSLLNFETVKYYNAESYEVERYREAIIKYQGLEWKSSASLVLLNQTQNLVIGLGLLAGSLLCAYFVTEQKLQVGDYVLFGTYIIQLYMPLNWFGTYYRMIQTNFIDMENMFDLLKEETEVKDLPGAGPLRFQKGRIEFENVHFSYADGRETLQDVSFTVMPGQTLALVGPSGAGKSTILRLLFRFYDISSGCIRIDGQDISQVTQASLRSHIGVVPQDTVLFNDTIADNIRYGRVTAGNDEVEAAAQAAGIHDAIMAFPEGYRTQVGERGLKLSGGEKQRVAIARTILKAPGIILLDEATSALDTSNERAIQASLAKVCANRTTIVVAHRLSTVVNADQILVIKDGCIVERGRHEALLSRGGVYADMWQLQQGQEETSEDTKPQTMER
STAT3 activator: STAT3 signaling activation | U3A cells, IL-6 STAT3-luciferase reporter, luminescence; 100% = signal with IL-6 EC80 alone | activation (% of control), % at 5.6 µM | AID 871 | actives 0.91% (n = 190,000);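 active means activation above the screen-wide mean of compound activation plus 3 SD, cut at about 130% in these data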;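 further: 0% = background luminescence of wells with medium and substrate only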
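Material: STAT1-lacking human U3A cells, STAT3 luciferase reporter | Benchmarks: IL-6-only wells as 100% reference | Probe or stimulus: IL-6 (33 ng/mL) | Timing: Compound 1 h, then IL-6 6 h at 37 °C | Detection: Luminescence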
An asterisk follows results filed as active; u = inconclusive; x = no result given.

SMILES	FXN GAA850 act	AHR activator	ABCB6 inh MLPCN	STAT3 activator
Clc1ccccc1OCc1nnc(-c2ccccc2)o1	3	10	104	144*
C[C@@]12C(=O)Nc3ccc(Cl)cc3C(=O)N1[C@H]1c3ccccc3OC[C@@H]1[C@@H]2c1ccccc1	-11	11	99	x
COc1ccc(-n2c(C)nnc2SCC(=O)Nc2ccccc2F)cc1	1	0	96	x
COc1ccc2c(c1)c(C(=O)N/N=C/c1ccccc1Cl)c(C)n2C	0	57*	102	x
Cc1cc(/C=C\c2ccccc2)nc2ccccc12	5	62*	98	130
CC(=O)N1CCN(c2ccccc2NC(=O)COc2cc(C)cc(C)c2)CC1	1	-2	109	x
CCc1nnc(NC(=O)c2cc(-c3ccccn3)nc3ccc(Br)cc23)s1	-1	49*	98	x
CCCN(CC(=O)Nc1ccc(F)c(F)c1F)C(=O)C1=COCCO1	-2	1	99	x
Clc1ccccc1-c1nc(N/N=C/c2cccnc2)c2ccccc2n1	0	67*	105	75
COc1ccc(N2CSC3=C(C#N)C(c4cc(OC)ccc4OC)CC(=O)N3C2)c(OC)c1 (stereo not drawn)	-1	16	74*	99
Cc1ccc(S(=O)(=O)N2CCOCC2)cc1NC(=O)COC(=O)Cc1ccccc1	1	0	102	x
CC(C)c1ccc2[nH]c(O)c(N=NC(=S)NCCc3ccccc3)c2c1	2	39	102	107
COc1ccc(C(CNC(=O)CCNC(=O)c2ccccc2OC)N2CCCC2)cc1 (stereo not drawn)	1	0	99	x
OCCCn1c(CCNc2nc(-c3ccc(F)cc3)cs2)nc2cc(C(F)(F)F)ccc21	2	51*	95	x
COc1ccc(C(=O)N2CCCC(C(N)=O)C2)cc1S(=O)(=O)N1CCOCC1 (stereo not drawn)	0	-2	92	x
O=[N+]([O-])c1ccc(C2=CSC3=NCCN23)cc1	3	1	99	x
Nc1nc2c(-c3ccc(Br)cc3)nnn2c2ccccc12	6	54*	94	x
COc1ccc(OC)c(/C=N/NC(=O)CCc2n[nH]c(=O)[nH]c2=O)c1	3	60*	101	105
O=C(CSc1ccc(-c2cccnc2)nn1)c1ccc([N+](=O)[O-])cc1	0	58*	92	100
O=C(NCc1cccnc1)c1ccc(-c2ccc(Cl)cc2)o1	2	37	97	99
CCC(=O)Nc1ccc(NC(=O)c2oc3ccccc3c2C)cc1	-10	6	103	x
COCCCNC(=O)c1ccc2nc([C@@H]3O[C@H](CO)[C@H](O)[C@H](O)[C@H]3O)[nH]c2c1	-1	x	100	x
CN1CCSc2ccc(C(=O)NCc3ccccc3)cc21	2	62*	99	x
Cc1ccc(S(=O)(=O)NCC(=O)N(CC2CCCO2)C(C(=O)NC2CCCCC2)C(C)C)cc1 (stereo not drawn)	-1	0	97	x
O=C1C(Nc2ccccc2)=C(NS(=O)(=O)c2ccccc2)C(=O)c2ccccc21	5	57*	98	134*
SMILES	FXN GAA850 act	AHR activator	ABCB6 inh MLPCN	STAT3 activator
COc1cccc(/C=N/NC(=S)Nc2cccnc2)c1	4	58*	99	95
Oc1ccccc1C=Nc1cccc2ccccc12	1	21	101	x
Cc1ccc(CN2C(=O)C(C)Nc3ncnc(N4CCN(c5ccccn5)CC4)c32)cc1 (stereo not drawn)	2	60*	95	x
COc1ccc(-c2nc(N/N=C(\C)c3ccc(O)cc3)c3ccccc3n2)cc1	4	49*	97	x
COc1cc(C(=O)Nc2cc(C)ccn2)cc(OC)c1OC	-3	56*	98	105
COc1ccc(OC)c(NC(=O)c2sc3nc(Cc4ccccc4)cc(C(F)(F)F)c3c2N)c1	-3	3	124	98
Clc1ccc(/C=N/Nc2nc(Cl)nc3ccccc23)cc1	5	65*	95	93
Cc1cc(NC(=O)/C=C/c2cccc(F)c2)n(-c2nc3ccccc3[nH]2)n1	2	74*	95	74
c1ccc2sc(NN=C3CCCCCC3)nc2c1	0	51*	96	40
CCN(CC)S(=O)(=O)c1ccc2[nH]c(=O)cc(C(=O)NCc3ccccc3)c2c1	1	-3	95	x
O=[N+]([O-])c1ccccc1Oc1ncccc1[N+](=O)[O-]	2	16	96	102
CCC(Cc1ccccc1)NC(=O)c1ccc2nc(N3CCOCC3)sc2c1 (stereo not drawn)	0	59*	100	x
O=C(O)c1ccc(Cl)c(S(=O)(=O)NC(Cc2ccccc2)C(=O)O)c1 (stereo not drawn)	0	0	94	100
COc1ccc([C@@H]2[C@@H]3C(=O)N(C(C)(C)C)C(=O)[C@@H]3[C@]3(C)C(=O)N(c4cccc(C)c4)C(=O)N23)cc1	4	1	85	x
Cc1sc2nc(-c3ccccc3)[nH]c(=O)c2c1-c1ccccc1	x	48*	x	94
Cc1cccc(NC(=O)c2ccc(COc3cccc4ccccc34)o2)n1	2	71*	93	108
NNC(=O)c1oc2nc(-c3cccs3)cc(-c3ccco3)c2c1N	-1	48*	167	x
CCc1ccc(NC(=O)CSc2nnc(Cn3c(=O)sc4ccccc43)n2C)cc1	0	78*	96	97
O=C(NNc1nc2ccccc2s1)c1ccc(F)cc1	2	54*	98	96
O=C1NC(c2ccc(Br)cc2)Nc2sc3c(c21)CCC3 (stereo not drawn)	-1	77*	104	94
CCCN(CC(=O)Nc1ccccc1C)C(=O)c1cc2ccccc2oc1=O	-2	x	106	x
CN(C(=O)c1nn(C)c2c1CSc1ccccc1-2)c1ccccc1Cl	0	21	96	x
CN(C)c1ccc(NC(=O)c2sc(SCC(=O)Nc3ccc(Br)cc3)nc2N)cc1	1	3	94	99
CCn1c(Cc2ccccc2)nnc1SCC(=O)Nc1ccccc1N1CCOCC1	0	0	103	100
COc1ccccc1NC(=S)Nc1ccccn1	6	117*	99	92
SMILES	FXN GAA850 act	AHR activator	ABCB6 inh MLPCN	STAT3 activator
CC(C)Sc1n[nH]c2nc3c(c(=O)n12)C1(CCCC1)Cc1ccccc1-3	x	x	x	106
CC(C)(C)c1csc(SCC(=O)Nc2ccc(Cl)cn2)n1	0	-2	89	104
O=C(Nn1c(-c2ccccc2)nc2ccccc2c1=O)C1CCC1	1	47*	99	111
CC(C(=O)Nc1ccc2c(c1)OCO2)N(C)CC(=O)Nc1ccc(Cl)cc1 (stereo not drawn)	0	x	98	x
O=[N+]([O-])c1ccc(O)c(C=Nc2ccc3nc(-c4ccccc4)[nH]c3c2)c1	4	67*	95	112
CNC(=S)N/N=C/c1ccc(-c2ccc(C(=O)O)cc2)o1	0	6	99	x
CCCCc1c(-c2ccccc2OC)ncn1CCc1ccccc1Cl	x	x	128	x
COc1cccc(NC(=O)c2cnc[nH]2)c1	3	6	98	x
CC1CCN(C(=O)CN2C(=O)c3cccc4cccc(c34)C2=O)CC1	-1	24	99	81
O=C(c1cccn2c(=O)c3cc4ccccc4cc3nc12)N1CCN(c2ccccc2)CC1	x	71*	x	127
Cc1ccc(-n2[nH]c(=O)c3cccnc32)cc1	-4	64*	99	102
CNc1ccc(N=Nc2cccc3ncccc23)cc1	-5	x	92	x
O=C(Nc1ccccc1)Nc1ccccc1Br	6	25	87	85
Cc1ccnc(N(C(=O)c2cccs2)C(=O)c2cccs2)c1	5	50*	98	99
